Assay results from ChEMBL document CHEMBL3588850, “Multivalent Amino Sugars to Recognize Different TAR RNA Conformations” (Medchemcomm, 2014).
Active and inactive are the calls of the source. No cut-off for these calls is given here.

Experiments:
Nucleic Acid [1] = assay: Binding affinity to wild type HIV1 TAR RNA at pH 6.8 by ethidium bromide displacement assay; format: nucleic-acid assay, Human immunodeficiency virus 1
Outline: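 TAR RNA (200 nM/strand) and EtBr (5 μM) in 100 mM KCl, 10 mM SC, 0.5 mM EDTA, pH 6.8, titrated with ligand aliquots (at most 4% v/v). Fluorescence excited at 545 nm and read at 610 nm. IC50 is the ligand concentration that displaces 50% of EtBr, taken from a sigmoidal fit of fraction displaced versus log ligand concentration.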

Nucleic Acid [2] = assay: Induction of conformational changes in wild type HIV1 TAR RNA assessed as increase in intensity in 265 nm region using 1 molar equivalents of compound at pH 6.8 by CD spectroscopy; format: nucleic-acid assay; conditions: Human immunodeficiency virus 1
Nucleic Acid [3] = assay: Binding affinity to HIV1 TAR RNA tetraloop mutant at pH 6.8 by ethidium bromide displacement assay; format: nucleic-acid assay, Human immunodeficiency virus 1
Outline: (§1)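 Synthetic 2′-ACE-protected TAR RNA, deprotected, heated 98 °C 5 min, then ice-cooled 15 min. TAR RNA at 200 nM/strand with ethidium bromide 5 μM in 100 mM KCl, 10 mM SC, 0.5 mM EDTA, pH 6.8. Ligand added stepwise, ≤4% v/v. Excitation 545 nm, emission 580–660 nm, intensity at 610 nm normalized. IC50 from sigmoidal fit of fraction EtBr displaced vs log ligand; association constants from Scatchard analysis.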

Nucleic Acid [4] = assay: Binding affinity to wild type HIV1 TAR RNA assessed as association constant at pH 6.8 by ethidium bromide displacement assay based Scatchard analysis method; format: nucleic-acid assay; conditions: Human immunodeficiency virus 1
Outline: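 Ethidium bromide displacement: 5 μM EtBr with TAR RNA at 200 nM/strand (under 20% of EtBr bound) in 100 mM KCl, 10 mM SC, 0.5 mM EDTA, pH 6.8. Ligand added in concentrated aliquots, at most 4% v/v. Excitation 545 nm, emission 580–660 nm, intensity at 610 nm. Association constant obtained by Scatchard analysis of the titration data.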

Nucleic Acid [5] = assay: Binding affinity to HIV1 TAR RNA bulgeless tetraloop mutant at pH 6.8 by ethidium bromide displacement assay; format: nucleic-acid assay, Human immunodeficiency virus 1; outline: as §1
Nucleic Acid [6] = assay: Binding affinity to HIV1 TAR RNA U3 bulge mutant at pH 6.8 by ethidium bromide displacement assay; format: nucleic-acid assay, Human immunodeficiency virus 1; outline: as §1
Nucleic Acid [7] = assay: Binding affinity to HIV1 TAR RNA tetraloop mutant assessed as association constant at pH 6.8 by ethidium bromide displacement assay based Scatchard analysis method; format: nucleic-acid assay; conditions: Human immunodeficiency virus 1; outline: as §1
Nucleic Acid [8] = assay: Binding affinity to HIV1 TAR RNA bulgeless tetraloop mutant assessed as association constant at pH 6.8 by ethidium bromide displacement assay based Scatchard analysis method; format: nucleic-acid assay; conditions: Human immunodeficiency virus 1; outline: as §1
Nucleic Acid [9] = assay: Binding affinity to HIV1 TAR RNA bulgeless mutant assessed as association constant at pH 6.8 by ethidium bromide displacement assay based Scatchard analysis method; format: nucleic-acid assay; conditions: Human immunodeficiency virus 1; outline: as §1
Nucleic Acid [10] = assay: Binding affinity to HIV1 TAR RNA bulgeless mutant at pH 6.8 by ethidium bromide displacement assay; format: nucleic-acid assay, Human immunodeficiency virus 1; outline: as §1
Nucleic Acid [11] = assay: Induction of conformational changes in wild type HIV1 TAR RNA assessed as changes in 210 to 220 nm region using 1 molar equivalents of compound at pH 6.8 by CD spectroscopy; format: nucleic-acid assay; conditions: Human immunodeficiency virus 1
Nucleic Acid [12] = assay: Binding affinity to HIV1 TAR RNA U3 bulge mutant at assessed as association constant at pH 6.8 by ethidium bromide displacement assay based Scatchard analysis method; format: nucleic-acid assay; conditions: Human immunodeficiency virus 1; outline: as §1
Nucleic Acid [13] = assay: Induction of conformational changes in HIV1 TAR RNA bulgeless tetraloop mutant assessed as changes in 260 to 270 nm region using 1 molar equivalents of compound at pH 6.8 by CD spectroscopy; format: nucleic-acid assay; conditions: Human immunodeficiency virus 1
Outline: (§2)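 Spectra recorded before and after adding 1 molar equivalent ligand (≤1% v/v, in buffer). Scan 325–200 nm at 500 nm/min, 1 nm bandwidth, 1 cm cuvette, 20 °C. Each spectrum is the average of 10 scans; ΔCD plotted.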

Nucleic Acid [14] = assay: Induction of conformational changes in HIV1 TAR RNA bulgeless mutant assessed as induction of red shift in CD spectra region using 1 molar equivalents of compound at pH 6.8 by CD spectroscopy; format: nucleic-acid assay; conditions: Human immunodeficiency virus 1; outline: as §2
Nucleic Acid [15] = assay: Induction of conformational changes in HIV1 TAR RNA tetraloop mutant assessed as changes in 210 to 220 nm region using 1 molar equivalents of compound at pH 6.8 by CD spectroscopy; format: nucleic-acid assay; conditions: Human immunodeficiency virus 1; outline: as §2
Nucleic Acid [16] = assay: Induction of conformational changes in HIV1 TAR RNA tetraloop mutant assessed as changes in 260 to 270 nm region using 1 molar equivalents of compound at pH 6.8 by CD spectroscopy; format: nucleic-acid assay; conditions: Human immunodeficiency virus 1; outline: as §2
[17] = test system: Human immunodeficiency virus 1; assay: Induction of thermal stability changes in HIV1 TAR RNA bulgeless tetraloop mutant assessed as change in melting temperature using 1 molar equivalents of compound pre-incubated for 4 hrs at pH 6.8 at 4 degC before test by UV thermal denaturation assay
Outline: (§3)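 TAR RNA mutants at 1 μM/strand mixed with 1 or 2 molar equivalents of ligand in 100 mM KCl, 10 mM SC, 0.5 mM EDTA, pH 6.8, then held 4 h at 4 °C. Absorbance at 260 nm in 1 cm cuvettes, 15–100 °C, heating 0.3 °C/min. Tm taken from first-derivative plots and compared with the no-ligand sample.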

[18] = test system: Human immunodeficiency virus 1; assay: Induction of thermal stability changes in wild type HIV1 TAR RNA assessed as change in melting temperature using 1 molar equivalents of compound pre-incubated for 4 hrs at pH 6.8 at 4 degC before test by UV thermal denaturation assay
Nucleic Acid [19] = assay: Induction of conformational changes in HIV1 TAR RNA bulgeless mutant assessed as changes in 260 to 270 nm region using 1 molar equivalents of compound at pH 6.8 by CD spectroscopy; format: nucleic-acid assay; conditions: Human immunodeficiency virus 1; outline: as §2
[20] = test system: Human immunodeficiency virus 1; assay: Induction of thermal stability changes in HIV1 TAR RNA tetraloop mutant assessed as change in melting temperature using 1 molar equivalents of compound pre-incubated for 4 hrs at pH 6.8 at 4 degC before test by UV thermal denaturation assay; outline: as §3
Nucleic Acid [21] = assay: Induction of conformational changes in HIV1 TAR RNA U3 bulge mutant aassessed as changes in 260 to 270 nm region using 1 molar equivalents of compound at pH 6.8 by CD spectroscopy; format: nucleic-acid assay; conditions: Human immunodeficiency virus 1; outline: as §2
Nucleic Acid [22] = assay: Binding affinity to wild type HIV1 TAR RNA assessed as induction of chemical shifts changes of GH1 and UH3 regions by NMR spectroscopy; format: nucleic-acid assay; conditions: Human immunodeficiency virus 1
Outline: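 Imino-region 1D 1H jump-return echo spectra recorded at 298 K on an 850 MHz instrument with a cryoprobe, with increasing amounts of ligand added.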

Nucleic Acid [23] = assay: Induction of conformational changes in HIV1 TAR RNA U3 bulge mutant assessed as induction of red shift in CD spectra region using 1 molar equivalents of compound at pH 6.8 by CD spectroscopy; format: nucleic-acid assay; conditions: Human immunodeficiency virus 1; outline: as §2
[24] = test system: Human immunodeficiency virus 1; assay: Induction of thermal stability changes in HIV1 TAR RNA bulgeless mutant assessed as change in melting temperature using 1 molar equivalents of compound pre-incubated for 4 hrs at pH 6.8 at 4 degC before test by UV thermal denaturation assay; outline: as §3
Nucleic Acid [25] = assay: Binding affinity to HIV1 TAR RNA tetraloop mutant assessed as induction of imino chemical shifts changes by NMR spectroscopy; format: nucleic-acid assay; conditions: Human immunodeficiency virus 1
Nucleic Acid [26] = assay: Induction of conformational changes in HIV1 TAR RNA bulgeless tetraloop mutant assessed as induction of red shift in CD spectra region using 1 molar equivalents of compound at pH 6.8 by CD spectroscopy; format: nucleic-acid assay; conditions: Human immunodeficiency virus 1; outline: as §2
Nucleic Acid [27] = assay: Induction of conformational changes in HIV1 TAR RNA bulgeless mutant assessed as changes in 210 to 220 nm region using 1 molar equivalents of compound at pH 6.8 by CD spectroscopy; format: nucleic-acid assay; conditions: Human immunodeficiency virus 1; outline: as §2
Nucleic Acid [28] = assay: Induction of conformational changes in HIV1 TAR RNA U3 bulge mutant aassessed as changes in 210 to 220 nm region using 1 molar equivalents of compound at pH 6.8 by CD spectroscopy; format: nucleic-acid assay; conditions: Human immunodeficiency virus 1; outline: as §2
Nucleic Acid [29] = assay: Induction of conformational changes in HIV1 TAR RNA bulgeless tetraloop mutant assessed as changes in 210 to 220 nm region using 1 molar equivalents of compound at pH 6.8 by CD spectroscopy; format: nucleic-acid assay; conditions: Human immunodeficiency virus 1; outline: as §2
Nucleic Acid [30] = assay: Induction of conformational changes in HIV1 TAR RNA tetraloop mutant assessed as induction of red shift in CD spectra region using 1 molar equivalents of compound at pH 6.8 by CD spectroscopy; format: nucleic-acid assay; conditions: Human immunodeficiency virus 1; outline: as §2
[31] = test system: Human immunodeficiency virus 1; assay: Induction of thermal stability changes in HIV1 TAR RNA U3 bulge mutant assessed as change in melting temperature using 1 molar equivalents of compound pre-incubated for 4 hrs at pH 6.8 at 4 degC before test by UV thermal denaturation assay; outline: as §3

For NC[C@@H]1O[C@H](O[C@H]2[C@@H](O)[C@H](O[C@@H]3[C@@H](O)[C@H](N)C[C@H](N)[C@H]3O[C@H]3O[C@H](CN)[C@@H](O)[C@H](O)[C@H]3N)O[C@@H]2Cn2cc(-c3cccc(-c4cn(C[C@H]5O[C@@H](O[C@@H]6[C@@H](O)[C@H](N)C[C@H](N)[C@H]6O[C@H]6O[C@H](CN)[C@@H](O)[C@H](O)[C@H]6N)[C@H](O)[C@@H]5O[C@H]5O[C@@H](CN)[C@@H](O)[C@H](O)[C@H]5N)nn4)c3)nn2)[C@H](N)[C@@H](O)[C@@H]1O, the IC50 (Nucleic Acid [1]) was 110 nM, the Activity (Nucleic Acid [2]) was “Active” and the IC50 (Nucleic Acid [3]) was 180 nM. For the same compound, the K (Nucleic Acid [4]) was 1.4 ×10⁸ /M, the IC50 (Nucleic Acid [5]) was 142 nM and the IC50 (Nucleic Acid [6]) was 244 nM. It also gave a K (Nucleic Acid [7]) of 1.3 ×10⁷ /M, a K (Nucleic Acid [8]) of 6.9 ×10⁷ /M and a K (Nucleic Acid [9]) of 1 ×10⁸ /M. The IC50 (Nucleic Acid [10]) was 130 nM and the Activity (Nucleic Acid [11]) was “Active”.
NC[C@@H]1O[C@H](O[C@H]2[C@@H](O)[C@H](O[C@@H]3[C@@H](O)[C@H](N)C[C@H](N)[C@H]3O[C@H]3O[C@H](CN)[C@@H](O)[C@H](O)[C@H]3N)O[C@@H]2Cn2cc(COCc3cn(C[C@H]4O[C@@H](O[C@@H]5[C@@H](O)[C@H](N)C[C@H](N)[C@H]5O[C@H]5O[C@H](CN)[C@@H](O)[C@H](O)[C@H]5N)[C@H](O)[C@@H]4O[C@H]4O[C@@H](CN)[C@@H](O)[C@H](O)[C@H]4N)nn3)nn2)[C@H](N)[C@@H](O)[C@@H]1O was tested, and the IC50 (Nucleic Acid [1]) was 112 nM, the K (Nucleic Acid [12]) was 1.6 ×10⁷ /M and the Activity (Nucleic Acid [13]) was “Active”. For the same compound, the Activity (Nucleic Acid [14]) was “Active”, the Activity (Nucleic Acid [15]) was “inactive” and the Activity (Nucleic Acid [2]) was “inactive”. For the same compound, the Activity (Nucleic Acid [16]) was “Active”, the ΔTm [17] was > 5 °C and the IC50 (Nucleic Acid [3]) was 156 nM. It also gave a K (Nucleic Acid [4]) of 1.2 ×10⁸ /M, an IC50 (Nucleic Acid [5]) of 122 nM and a ΔTm [18] of 10.2 °C. For the same compound, the Activity (Nucleic Acid [19]) was “Active”, the ΔTm [20] was 6 °C and the Activity (Nucleic Acid [21]) was “Active”. For the same compound, the Activity (Nucleic Acid [22]) was “Dose-dependent effect”, the IC50 (Nucleic Acid [6]) was 186 nM and the K (Nucleic Acid [7]) was 2.7 ×10⁷ /M. The Activity (Nucleic Acid [23]) was “Active”, the ΔTm [24] was 5 °C and the Activity (Nucleic Acid [25]) was “Active”. The K (Nucleic Acid [8]) was 2.3 ×10⁸ /M, the Activity (Nucleic Acid [26]) was “Active” and the K (Nucleic Acid [9]) was 7.5 ×10⁷ /M. For the same compound, the Activity (Nucleic Acid [27]) was “inactive”, the Activity (Nucleic Acid [28]) was “Active” and the Activity (Nucleic Acid [29]) was “inactive”. For the same compound, the Activity (Nucleic Acid [11]) was “Active”, the Activity (Nucleic Acid [30]) was “Active” and the ΔTm [31] was 8.5 °C.
